# Rows were chosen to be rich in hits. Some 1.3% of all compounds tested hit in one or more screens of this group.
# RAD54 inh: inhibitors of human RAD54 branch migration, primary screen, biochemical, fluorescence, single point. RAD54 Holliday junction branch migration, FAM/BHQ fluorescence. inhibition, % at 10.4 µM. 360,000 tested, 0.14% active. AID 602329, 2012;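 active = mean normalized replicate activity at least 40 and at least half of replicates scoring 40 or more; inconclusive = only one of the two criteria met; inactive = mean below 40 and under half of replicates reaching 40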;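 note: 0% = median of neutral control wells and 100% = median of positive control wells; inhibitors cause a drop in the FAM fluorescence signal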
# GSIS activator: GLuc luminescence reporter in INS-1E cells, primary screen for activators of glucose-dependent secretion of insulin. AID 743287, 2014. activation, % at 16.6 µM. 370,000 tested, 0.61% active. INS-1E GLuc reporter insulin secretion, 2-3 h;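 active = lowest replicate activation of at least 40%, so every replicate reaches that level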;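 note: 0% = median of neutral control wells and 100% = median of IBMX positive control wells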
# AF4-AF9 inh: inhibitors of AF4 peptide binding to AF9, primary screen, biochemical, AlphaScreen, biotin-AF4 peptide, FLAG-AF9, single point. Protein AF-9 (Homo sapiens), P42568. inhibition, % at 10 µM. 350,000 tested, 0.47% active. AID 651704, 2012;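 active = every replicate reaching a set inhibition limit, whatever the replicate mean, cut at about 25% in these data; inconclusive = mean inhibition reaches that limit but some replicates miss it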;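 note: 0% = plate neutral control median and 100% = total signal loss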
# RAD52 inh: RAD52 DNA annealing inhibitors, primary screen, biochemical, FRET, single point, set 2; DNA repair protein RAD52 homolog (Homo sapiens), P43351; recombinant RAD52 DNA annealing, FRET fluorescence; inhibition, % at 18.7 µM; 360,000 tested, 0.46% active; AID 651710, 2012;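 active = every replicate showing at least 50% inhibition; inconclusive = mean inhibition at least 50% but not in every replicate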
# Target sequence (P43351 whole entry, looked up): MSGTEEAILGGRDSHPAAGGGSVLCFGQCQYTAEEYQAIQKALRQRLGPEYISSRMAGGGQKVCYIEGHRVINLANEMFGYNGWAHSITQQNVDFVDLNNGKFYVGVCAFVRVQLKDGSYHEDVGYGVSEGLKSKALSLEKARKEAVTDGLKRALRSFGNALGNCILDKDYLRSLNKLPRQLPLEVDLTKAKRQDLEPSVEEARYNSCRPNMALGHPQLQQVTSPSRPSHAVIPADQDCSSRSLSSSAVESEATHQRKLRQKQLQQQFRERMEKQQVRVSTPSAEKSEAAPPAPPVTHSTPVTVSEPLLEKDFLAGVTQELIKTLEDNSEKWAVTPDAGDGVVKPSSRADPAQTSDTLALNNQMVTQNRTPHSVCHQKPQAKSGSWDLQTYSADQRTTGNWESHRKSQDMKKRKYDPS
# S100A4 MyoIIA: inhibitors of S100A4-myosin IIA peptide binding, primary screen, biochemical, fluorescence polarization, TAMRA-MyoIIA peptide | Protein S100-A4 (Homo sapiens), P26447 | AID 652163, 2013 | inhibition, % at 10.7 µM | 360,000 tested, 0.14% active;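 active = mean inhibition of at least 70% across replicates, with every replicate also reaching that level; inconclusive = mean inhibition reaches 70% but some replicates fall short; inactive = mean inhibition below 70%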
# Target sequence (P26447 whole entry, looked up): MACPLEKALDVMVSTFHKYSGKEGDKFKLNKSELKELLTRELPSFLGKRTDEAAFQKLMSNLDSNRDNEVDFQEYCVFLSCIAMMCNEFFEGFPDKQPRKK
#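 Compound dosing: one dose per compound; test system: human S100A4 monomer with TAMRA-labelled myosin IIA peptide; probe or stimulus: TAMRA-labelled myosin IIA heavy-chain peptide probe, 5 nM; medium: HEPES buffer with Ca2+, pH 7.2; schedule: 5 min incubation before reading; benchmarks: neutral control DMSO, positive control TFP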
# DNA binder FP: DNA-binding compounds via dye displacement, dose response, artefact control for RAD52 inhibitor project, biochemical, fluorescence polarization, cherry-pick | 1,000 tested, 8% active | AC50, µM | shares compounds with RAD52 inh | AID 652128, 2013 | Salmon sperm DNA/acridine orange FP displacement;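 active = fitted half-maximal concentration for signal loss at or below twice the highest dose tested, in every separate run, actives reach about 64 µM in these data; inconclusive = runs disagree, or flat partial signal loss, or poor fit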
# Starred values were filed as active, the others as inactive; i = inactive; ? = inconclusive; . = not tested or not shown.
SMILES,RAD54 inh,GSIS activator,AF4-AF9 inh,RAD52 inh,S100A4 MyoIIA,DNA binder FP
NCCCC[C@H](NC(=O)C1CCNCC1)c1nnc([C@@H](N)Cc2ccc(O)cc2)o1,11,1,15,74*,-1,i
C[C@@H]1CN([C@H](C)CO)C(=O)c2cc(NC(=O)c3ccncc3)ccc2O[C@@H]1CN(C)S(C)(=O)=O,-42,26,0,-4,-3,.
C[C@H]1CN([C@@H](C)CO)C(=O)Cc2cc(NS(=O)(=O)c3ccccc3)ccc2O[C@@H]1CN(C)Cc1ccc2c(c1)OCO2,-8,-7,3,9,3,.
CO[C@@H]1CN(C)C(=O)c2cc(NC(=O)C3CC3)ccc2OC[C@@H](C)N(C(=O)c2ccccc2)C[C@@H]1C,-2,2,0,-4,-1,.
Cc1cc(C(F)F)n2ncc(C(=O)NCc3ccccc3)c2n1,3,.,.,.,.,.
CN1C(=O)c2cc(NC(=O)Cc3cccs3)ccc2OC[C@H]2O[C@@H](CC(=O)N[C@@H]3CCN(Cc4ccccc4)C3)CC[C@@H]21,4,-8,6,23,5,.
CC(=O)C1CCC2C3CC=C4CC(SC(=N)N)CCC4(C)C3CCC12C (centres undefined),.,284*,11,51*,5,i
CN(C)CCCNC(=S)NCC(c1ccc(Cl)cc1Cl)c1c[nH]c2ccccc12 (centres undefined),-7,-11,35*,56*,-1,i
COc1cc(OC)cc(C2=Cc3ccccc3C(CC(C)=O)N2c2ccc(C#CC3(N)CCCCC3)cc2)c1 (centres undefined),.,11,12,91*,0,i
COc1ccc2cc(C#N)c(SCC(=O)NNC(=O)Cc3ccccc3)nc2c1,0,.,.,.,.,.
C[C@H](CO)N1C[C@H](C)[C@@H](CN(C)Cc2ccc(-c3ccccc3)cc2)Oc2ccc(NC(=O)c3ccncc3)cc2CC1=O,-3,-36,16,4,-10,.
Cc1cccc(Nc2nc(N)nc(N)c2N=O)c1,14,19,1,-3,-16,.
C[C@H](CO)N1C[C@H](C)[C@H](CN(C)C(=O)C2CCCCC2)OCCCC[C@H](C)Oc2ccc(NS(=O)(=O)c3cccs3)cc2C1=O,0,-20,.,.,.,.
CO[C@@H]1CN(C)C(=O)c2cc(NC(=O)c3cc(C)on3)ccc2OC[C@@H](C)N(CC2CC2)C[C@@H]1C,0,18,-1,-6,-8,.
O=C(C[C@H]1C=C[C@H](NS(=O)(=O)c2ccc(F)cc2)[C@@H](CO)O1)N1CCN(c2ccccc2)CC1,-16,9,-3,-10,-14,.
Clc1ccc(N=NN2CCOCC2)cc1,6,-11,0,7,11,.
Oc1ccc(C[C@H]2CNC(=S)N2CC2CCCN2C[C@H](Cc2ccc(O)cc2)N2C[C@H](Cc3ccc(O)cc3)N(CC3CCCCC3)C2=S)cc1 (some centres undefined),-6,-37,1,55*,-20,i
OCCN1CCN(CC(O)COc2ccc(C34CC5CC(CC(C5)C3)C4)cc2)CC1 (centres undefined),.,90*,21,57*,-2,i
CCN1CCCC(OC(=O)c2cc(-c3ccc(C)cc3)nc3ccccc23)C1 (centres undefined),.,15,15,57*,-8,i
COCCN1CCn2c(nc3cc(Nc4nnc(C)c5ccccc45)ccc32)C1,.,-4,0,72*,-3,i
CN(C)CCCn1c(=O)n(CCc2ccccc2)c(=O)c2c3c(sc21)CCCCC3,1,.,23,56*,-5,i
CN(C)CCCN(C(=O)c1cc2cc([N+](=O)[O-])ccc2s1)c1nc2cc3c(cc2s1)OCCO3,-3,-11,14,51*,0,i
C[C@@H]1CN([C@H](C)CO)C(=O)CCCn2cc(nn2)CO[C@H]1CN(C)S(=O)(=O)c1ccc(Oc2ccccc2)cc1,3,3,0,-9,2,.
COc1ccc(C(=O)NCC(=O)OCC(=O)NC(=O)NC2CCCCC2)cc1OC,5,.,.,.,.,.
CC(C)OCCCNC(=O)c1cc2c(=O)n(C)c3ccccc3c2n1C,3,-3,-1,-14,2,.
SMILES,RAD54 inh,GSIS activator,AF4-AF9 inh,RAD52 inh,S100A4 MyoIIA,DNA binder FP
CSc1nc(NCCCN(C)C)c2c3c(sc2n1)CN(C)CC3,.,-5,4,77*,-2,i
C[C@H](O)C#Cc1cnc2c(c1)C(=O)N([C@@H](C)CO)C[C@H](C)[C@@H](CN(C)C(=O)CC1CC1)O2,-4,24,0,2,9,.
C(#Cc1ccccc1)C[N+]1(CC#Cc2ccccc2)CCCC1,4,-11,2,-1,-3,.
CC(C)(C)c1ccc(OCCCC(=O)NC2=NCCS2)cc1,-5,.,.,.,.,.
COc1ccc(CCNS(=O)(=O)c2ccc(C3CNC(=O)C3)cc2)cc1OC (centres undefined),0,9,-2,-11,-1,.
Cc1ccc(C)n1-c1nnc(N2CCC(C(=O)N3CCN(C)CC3)CC2)s1,0,-7,5,56*,0,i
COc1ccc(OC)c(Nc2c3c(nc4ccccc24)CCC3)c1,10,18,-4,-1,-9,.
COc1ccc2[nH]c3c(C)c4ccncc4c(C)c3c2c1,36,.,3,100*,2,i
NC(N)=N/N=C/c1ccc(OCc2ccccc2Cl)cc1,13,51*,14,27,2,i
CC(C)c1ccc(NC(=O)C(c2ccccc2)N2CC(=O)Nc3ccccc32)cc1 (centres undefined),7,-7,1,62*,-3,i
CCC(=O)N(C)C[C@@H]1Oc2cc(C#CC3CCCC3)ccc2S(=O)(=O)N([C@H](C)CO)C[C@H]1C,-4,-33,5,9,7,.
CCOC(=O)N1CCN(C(=S)Nc2ccc3nc(N4CCN(CC)CC4)cc(C)c3c2)CC1,37,24,14,54*,31,i
COc1ccc(C(N)=S)c(OC)c1,.,-20,2,74*,1,i
CCN(CC)CCN(C(=O)c1ccc(N2C(=O)CCC2=O)cc1)c1nc2cc3c(cc2s1)OCCO3,.,7,13,80*,2,i
O=C1c2cccc(NCCCNCCO)c2C(=O)c2cccc(NCCCNCCO)c21,.,9,32*,91*,-32,1.5µM*
CC1(C)CC(N=c2cc(-c3ccccc3)oc3ccc(Cl)cc23)CC(C)(C)N1,.,-17,19,101*,-2,17µM*
Oc1c(CN2CCOCC2)cc(CN2CCOCC2)c(O)c1O,1,7,-4,61*,1,i
C[C@@H]1CN([C@@H](C)CO)C(=O)c2cc(NC(=O)Nc3ccc(F)cc3)ccc2O[C@@H](C)CCCCO[C@@H]1CN(C)Cc1ccc(C(=O)O)cc1,-8,14,2,21,4,.
CCN1CCN(Cc2ccc(NC(=O)c3cc(NC(=O)c4cncc(-c5cccs5)c4)cc(OC)c3)cc2C(F)(F)F)CC1,7,.,1,76*,-1,i
O=C(NCCNC(=O)c1ccccc1)c1ccccc1,19,1,9,53*,10,i
C[C@@H]1CN([C@H](C)CO)C(=O)Cc2cc(NC(=O)c3ccncc3)ccc2O[C@@H]1CN(C)CC1CCCCC1,0,-1,0,3,-24,.
CN(C)CCCNC(=O)C[C@H]1C[C@H](C(=O)N2CCCCC2)[C@@]2(C)c3[nH]c4cc(-c5ccco5)ccc4c3CCN2C1=O,12,16,24,30,4,.

# Screening data (PubChem BioAssay)
